MC4R antagonist = antagonists of human melanocortin 4 receptor (MC4R). MC4R-expressing cells, MTII-stimulated cAMP, LANCE TR-FRET. inhibition, % at 6.5 µM. actives 0.48% (n = 360,000). AID 540295;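 active = inhibition above its plate's cutoff, the mean of tested wells on that plate plus 3 SD, cut at about 29% in these data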
Target sequence (P32245 whole entry, looked up): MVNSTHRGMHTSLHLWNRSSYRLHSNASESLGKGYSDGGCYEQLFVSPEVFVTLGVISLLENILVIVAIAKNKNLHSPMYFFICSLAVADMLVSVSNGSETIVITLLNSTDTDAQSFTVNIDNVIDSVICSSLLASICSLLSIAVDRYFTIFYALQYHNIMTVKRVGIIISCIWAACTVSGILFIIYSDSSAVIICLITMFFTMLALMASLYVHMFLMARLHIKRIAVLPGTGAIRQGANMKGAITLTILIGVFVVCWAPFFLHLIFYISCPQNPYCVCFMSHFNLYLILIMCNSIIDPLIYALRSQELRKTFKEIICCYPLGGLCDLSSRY
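Material: U2OS-MC4R stable cell line | Reagent: Melanotan II challenge after compound preincubation | Doses: One concentration, 6.5 µM nominal | Incubation: 30-min compound preincubation, 1-h Melanotan II challenge, 1-h detection, room temperature | Signal: TR-FRET cAMP assay | Replicates: One well per compound, no replicates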
aDG glyco up = alpha-DG glycosylation activation. AID 624168. actives 0.22% (n = 360,000). Pro5-aDG cells, alpha-DG glycosylation AlphaScreen (IIH6); 0% Pro5, 100% B10-LARGE cell signal. activation, % at 10 µM;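 active = activation of at least 8% versus controls, or a plate z-score of at least 8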;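 also: Pro5 are CHO cells carrying HIG-tagged alpha-DG that lacks glycosylation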
TbMetRS inhib = blocks T. brucei methionyl-tRNA synthetase activity. AID 624268. actives 0.4% (n = 360,000). inhibition, % at 11.9 µM. purified T. brucei MetRS, ATP depletion, Kinase-Glo luminescence;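 active = inhibition above a per-plate cutoff of the control wells' mean inhibition plus 3 SD, cut at about 5.5% in these data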
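Material: parasite MetRS enzyme / Replication: singlicate, one well per compound / Signal: luminescence of leftover ATP / Schedule: 2 h aminoacylation at 25 °C after 15 min preincubation / Medium: HEPES-MgCl2-KCl buffer plus DTT, spermine, BSA, pyrophosphatase / Doses: 11.9 µM single point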
H9c2 TAG inh = inhibitors of triacylglycerol accumulation; H9c2 cells, Nile Red lipid (TAG) fluorescence; cells loaded with 200 µM oleic acid; inhibition, % at 12.5 µM; actives 0.66% (n = 230,000); AID 651582;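 active = pattern-corrected inhibition of lipid staining of at least 50% with the nuclear-stain viability signal not falling by more than 50%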
NTR1 ag = agonists of human neurotensin receptor NTR1 | NTR1-U2OS beta-arrestin-GFP spot imaging, agonist mode | actives 0.17% (n = 330,000) | activation, % at 20 µM;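 active = activation at or above 40% of the spot to cytoplasm intensity ratio, with at least 20 cells analyzed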
MC4R ag barr = human MC4R agonism via beta-arrestin | P32245 | U2OS MC4R beta-arrestin complementation, luminescence; percent of melanotan II response, DMSO zero | activation, % at 8.9 µM | actives 0.98% (n = 360,000) | AID 540308;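 active = activation above a per-plate cutoff, the mean activation of sample wells on that plate plus 3 SD, cut at about 8% in these data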
TAG conf = confirmation of triacylglycerol accumulation inhibitors | shares compounds with H9c2 TAG inh | H9c2 lipid accumulation, Nile Red fluorescence; cells loaded with 200 µM oleic acid | inhibition, % at 12.5 µM | actives 71% (n = 990);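 active = mean inhibition across replicates of 40% or more; inactive = mean inhibition below 40%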
Large screens that a line does not name were inactive (follow-up assays come after a bar, where shown). A selection: hits, their analogues and other compounds. The true share with any hit is near 2.4%.

COc1ccc(N2CCN(C(=O)C3CCN(S(=O)(=O)c4ccc5c(c4)oc(=O)n5C)CC3)CC2)cc1	none (no result: H9c2 TAG inh)
COc1cc2c3c(cccc3c1)C(=O)N(CCN1CCCC1)C2=O	H9c2 TAG inh 117 (no result: NTR1 ag) | TAG conf 109
Cn1c2ccccc2c2c(C(=O)N3CCN(C(=O)c4ccco4)CC3)cn(C3CCCCC3)c(=O)c21	H9c2 TAG inh 50 | TAG conf inactive
O=c1cc(N2CCN(c3ccccc3)CC2)[nH]c(=O)n1C1CCCCC1	H9c2 TAG inh 63 | TAG conf inactive
O=C(Nc1cccc(-c2csc(Nc3ccc(Cl)cc3)n2)c1)c1cc([N+](=O)[O-])cc(C(F)(F)F)c1	H9c2 TAG inh 55.9 | TAG conf 50.4
COc1ccc(CN2CCC2(C)C(=O)Nc2cccc(NS(C)(=O)=O)c2)c2ccccc12 (configuration not stated)	none (no result: NTR1 ag)
O=C(Cn1cc(C(=O)C2CC2)c2ccccc21)NCc1ccc2c(c1)OCO2	H9c2 TAG inh 51 | TAG conf inactive
COC(=O)C[C@H]1C=C[C@H](NC(=O)Nc2ccccc2)[C@@H](CO)O1	none (no result: MC4R antagonist, H9c2 TAG inh, NTR1 ag, MC4R ag barr)
N#C/C(=C\c1cc([N+](=O)[O-])c(N2CCCCC2)cc1N1CCCCC1)c1nn(-c2ccccc2)c(N)c1C#N	H9c2 TAG inh 51 | TAG conf 53
CCCCC(=O)N(C)c1c(CC)nc2c(OCc3cc(Cl)cc(Cl)c3)cccn12	none (no result: NTR1 ag)
O=C1Nc2ccccc2CN2C(=O)c3cc(Cl)ccc3NC(=O)C12 (configuration not stated)	none (no result: MC4R antagonist, H9c2 TAG inh, NTR1 ag, MC4R ag barr)
Cc1cnc(C(=O)Nc2c(-c3ccccc3)[nH][nH]c2=O)cn1	none (no result: MC4R antagonist, H9c2 TAG inh, NTR1 ag, MC4R ag barr)
COC(=O)C1=C(C)N(Cc2ccccc2)C(=NCc2cccc(Cl)c2)N[C@H]1c1ccccc1	none
COc1ccccc1N1CCN(CC(=O)Nc2cc(C)nn2-c2nc(C)cc(C)n2)CC1	H9c2 TAG inh 55 (no result: NTR1 ag) | TAG conf 56
CC1(C(=O)NCc2ccccc2)CSCC(=O)N1Cc1cccs1 (configuration not stated)	none (no result: MC4R antagonist, H9c2 TAG inh, NTR1 ag, MC4R ag barr)
CCOc1ccc(C2NCCc3cc(OC)c(OC)cc32)cc1OC (configuration not stated)	none (no result: H9c2 TAG inh)
COc1ccc(-c2sc3cc4c(cc3c2C#Cc2ccc(N)cc2)OCO4)cc1	H9c2 TAG inh 55 | TAG conf 58
CCN(C(=O)COC(=O)c1cc(-c2ccccc2)nc2c1c(C)nn2-c1ccc(C)cc1)C1CCS(=O)(=O)C1 (configuration not stated)	H9c2 TAG inh 55.5 | TAG conf 68.7
O=[N+]([O-])c1ccc(-c2cn3nc(-c4ccccc4)c(-c4ccccc4)nc3n2)cc1	H9c2 TAG inh 86.6 | TAG conf inactive
COC(=O)C1=C(C)N(Cc2ccccc2)C(=NCc2cc(OC)c(OC)c(OC)c2)N[C@H]1c1ccc(Br)cc1	H9c2 TAG inh 62 | TAG conf 62
COc1cc(-c2cnc3c(NC=O)cc(-c4cccnc4)cn23)cc(OC)c1OC	H9c2 TAG inh 53.5 (no result: NTR1 ag) | TAG conf 46.0
O=C(Nc1cccc(-c2csc(Nc3ccc(Cl)cc3)n2)c1)c1cccc(C(F)(F)F)c1	H9c2 TAG inh 54.0 | TAG conf 65.2
Cc1ccc2oc(-c3ccc(C)c(NC(=O)Cc4cccs4)c3)nc2c1	none
CC1(C(=O)Nc2ccc3ccccc3c2)CCC(=O)N1CCCn1ccnc1 (configuration not stated)	none (no result: MC4R antagonist, H9c2 TAG inh, NTR1 ag, MC4R ag barr)
O=C(Nc1ccc(-c2csc(Nc3ccc(Cl)cc3)n2)cc1)c1cc([N+](=O)[O-])cc(C(F)(F)F)c1	H9c2 TAG inh 50.8 | TAG conf 57.4
Clc1cccc(Nc2nc(-c3ccncc3)cs2)c1	H9c2 TAG inh 80.7 | TAG conf 59.4
O=c1cc(N2CCN(c3cccc(Cl)c3)CC2)[nH]c(=O)n1C1CCCCC1	H9c2 TAG inh 69 | TAG conf 58
Cc1[nH]c2ccccc2c1C(c1ccccn1)N1CCC(C)CC1 (configuration not stated)	H9c2 TAG inh 51 | TAG conf 55
O=C1c2ccccc2C(c2nnnn2Cc2ccccc2)N1CCCN1CCOCC1 (configuration not stated)	none (no result: MC4R antagonist, H9c2 TAG inh, NTR1 ag, MC4R ag barr)
COc1cc(/C=C2/CCCC(C(=O)C(F)(F)F)=C2O)ccc1O	none

Compound activity deposited in PubChem BioAssay by several laboratories.
